The list is not random: actives were taken first. Their share in the collection is about 5%.
CSC inhib: blocks cancer stem cells | cancer stem cell-like cells viability, luminescence | inhibition, % at 7.5 µM | actives 1.1% (n = 300,000) | AID 2717; in the data active = inhibition above about 75%; inconclusive = no clear call, values can overlap the other calls; tested in HMLE shEcad cells
Beta cell apopt: beta cell apoptosis inhibition; INS-1E cytokine-induced death, ATP luminescence, 48 h; percent of positive-control rescue, neutral wells zero; protection from apoptosis, % (test concentration not listed); actives 0.8% (n = 300,000);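 active = Every replicate reaches about 75%, or at least half do and their mean reaches it too, limit read from the data; inconclusive = At least half of replicates reach the limit but their mean does not; inactive = Under half of replicates reach the limit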;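 note: 0% = cytokine-treated negative control wells and 100% = positive control rescue; higher means more ATP so stronger rescue from cytokine killing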
Mdm2-MdmX inh: inhibitors of human Mdm2/MdmX interaction | SaOS-2 split-luciferase Mdm2/MdmX complementation, luminescence | inhibition, % at 8 µM | actives 3% (n = 330,000);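 active = inhibition of at least 50% at 8 µM in the primary screen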
Target sequence (O15151 whole entry, looked up): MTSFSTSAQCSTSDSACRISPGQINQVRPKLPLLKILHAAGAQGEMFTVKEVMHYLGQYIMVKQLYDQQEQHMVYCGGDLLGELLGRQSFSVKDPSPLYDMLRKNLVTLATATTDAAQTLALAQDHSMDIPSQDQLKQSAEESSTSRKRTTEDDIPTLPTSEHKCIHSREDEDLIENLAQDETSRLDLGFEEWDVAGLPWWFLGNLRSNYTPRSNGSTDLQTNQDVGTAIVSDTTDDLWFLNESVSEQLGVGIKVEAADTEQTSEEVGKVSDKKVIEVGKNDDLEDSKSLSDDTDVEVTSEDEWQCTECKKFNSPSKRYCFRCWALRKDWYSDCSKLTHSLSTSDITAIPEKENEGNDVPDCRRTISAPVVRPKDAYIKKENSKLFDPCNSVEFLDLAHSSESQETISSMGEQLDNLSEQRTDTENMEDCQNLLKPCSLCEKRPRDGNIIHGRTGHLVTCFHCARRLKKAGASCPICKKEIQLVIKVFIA
Target sequence (Q00987 whole entry, looked up): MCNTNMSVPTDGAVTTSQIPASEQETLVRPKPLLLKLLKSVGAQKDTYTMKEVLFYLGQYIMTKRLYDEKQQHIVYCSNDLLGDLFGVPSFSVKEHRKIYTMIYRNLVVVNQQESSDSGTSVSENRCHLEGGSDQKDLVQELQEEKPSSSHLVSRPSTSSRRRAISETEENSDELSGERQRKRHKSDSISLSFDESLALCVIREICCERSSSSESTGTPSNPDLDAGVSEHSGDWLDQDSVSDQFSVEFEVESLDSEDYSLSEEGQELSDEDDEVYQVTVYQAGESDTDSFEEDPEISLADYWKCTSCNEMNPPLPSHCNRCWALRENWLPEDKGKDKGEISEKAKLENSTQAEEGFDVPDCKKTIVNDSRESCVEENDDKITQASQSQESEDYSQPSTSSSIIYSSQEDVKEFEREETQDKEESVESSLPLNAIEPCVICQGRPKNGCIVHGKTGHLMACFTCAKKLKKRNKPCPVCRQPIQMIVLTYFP
CHOP UPR activ: activators of apoptotic arm of unfolded protein response (CHOP); CHO-CHOP luciferase reporter, UPR activation, luminescence; percent of tunicamycin response over DMSO baseline; activation, % at 10 µM; actives 0.34% (n = 330,000);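 active = at 10 µM dose, activation of 40% or more, normalized to positive control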;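 note: 100% = tunicamycin at 10 µg/mL and 0% = DMSO alone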
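Assay system: CHO cells with stable CHOP pathway luciferase reporter; Buffer or medium: F12 plus 10% serum; Times: 16-18 h cell attachment, then 6 h compound exposure, 37 °C; Signal: luciferase luminescence; Read-out basis: percent activation relative to tunicamycin control; Control set: tunicamycin high control, DMSO low control.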
T cruzi repl: T. cruzi replication inhibition; T. cruzi beta-gal in NIH3T3, luminescence, 90 h; inhibition, % (concentration not given with the values); actives 1.4% (n = 300,000); AID 1885;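 active = mean inhibition across valid replicates above about 55%, limit read from the data; inconclusive = mean below that limit but half or more replicates reach it; inactive = mean below it, under half of replicates reach it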;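 note: signal also drops with host cell toxicity which is not excluded here; 0% = plate median of DMSO wells and 100% = zero luminescence signal; higher percent means less beta-gal luminescence so fewer parasites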
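System: Mouse NIH/3T3 fibroblasts infected with β-gal-expressing T. cruzi Tulahuen C4 | Quantity: NIH/3T3 cells, 5,000 per well | Reagent: 5000 reporter trypomastigotes per well | Dosing: Compound pinned at 50 nL/well, DMSO | Schedule: 3 h host attachment, then at least 90 h co-culture | Detection: GalScreen luminescence, 60 min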
XBP1 UPR activ: activators of adaptive arm of unfolded protein response (XBP1); actives 0.33% (n = 330,000); activation, % at 20 µM; AID 463104; CHO-XBP1 luciferase reporter, IRE1-XBP1 UPR activation, luminescence; percent of tunicamycin response, DMSO as zero;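 active = versus positive control, 20 µM dose yields 30% or more activation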;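 note: 100% = tunicamycin at 10 µg/mL and 0% = DMSO only wells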
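Material: CHO cell line with stable XBP1 luciferase reporter; schedule: 16-18 h cell attachment at 37 °C, then 6 h compound exposure; signal: glow luminescence from Steady-Glo reagent; medium: serum-containing F12 medium, 10% FBS; benchmarks: tunicamycin 10 µg/mL and vehicle-only wells; read-out: percent activation relative to tunicamycin reference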
Mdm2 MdmX conf: human Mdm2/MdmX binding inhibition, confirmed; shares compounds with Mdm2-MdmX inh; luminescent assay; inhibition, % at 8 µM; actives 55% (n = 10,000); in the data active = inhibition above about 40%
Full FLuc ctr: full-length luciferase inhibition in Mdm2/MdmX counter-screen; shares compounds with Mdm2-MdmX inh; SaOS-2 full-length luciferase counterscreen, luminescence; inhibition, % at 8 µM; actives 77% (n = 6,200); AID 504607;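 active = mean inhibition at 8 µM reaching about 37%, which flags the compound as non-specific, limit read from the data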;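 note: p53-null SaOS-2 cells with luciferase driven by a doxycycline-inducible promoter; compound on cells about two nights before reading with doxycycline added after day one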
* marks the source's active call; other numbers are inactive results; ? = inconclusive; . = not tested or not shown; + = active, no number.

SMILES	CSC inhib	Beta cell apopt	Mdm2-MdmX inh	CHOP UPR activ	T cruzi repl	XBP1 UPR activ	Mdm2 MdmX conf	Full FLuc ctr
CCOc1ccc(NC(=O)Nc2cc(OCC(F)(F)F)cc(OCC(F)(F)F)c2)cc1	21	20	48	12	47	-1	.	.
CCC(=O)N1c2ccccc2C(N(C(C)=O)c2ccccc2)CC1C (stereo not drawn)	-17	.	54*	1	1	0	24	.
Cc1cccc(NC(=O)CNC(=O)c2ccc3nc[nH]c3c2)c1C	-17	-2	-7	0	-9	1	.	.
CCOC(=O)c1c(NC(=S)NC(=O)c2cnn(CC)c2)sc2c1CCC(C)C2 (stereo not drawn)	-2	-6	54*	-2	5	7	8	.
Cc1cc(NC(=O)CCCSc2nc(-c3ccco3)cc(C(F)(F)F)n2)n(-c2ccccc2)n1	9	9	10	-1	26	-2	.	.
COc1ccc(-n2nc(C(=O)NCC(=O)N(C)Cc3ccccc3)c3ccccc3c2=O)c(OC)c1	-7	-1	12	-1	-1	3	.	.
CCS(=O)(=O)c1ncc(Cl)c(C(=O)Nc2ccc(S(=O)(=O)N3CCC(C)CC3)cc2)n1	118*	108*	100*	-11	62*	-11	100*	52*
Cc1cc(=O)[nH]c(N/N=C/c2ccccn2)n1	107*	95*	80*	1	35	-3	78*	59*
CC1(C(=O)N2CCC(CC3CC(c4cccc(Br)c4)=NO3)(C(=O)NCC3CCCCC3)CC2)CC1 (stereo not drawn)	21	-2	-5	-3	33	1	.	.
COc1ccc(OCCCC(=O)OCC(=O)NNC(=O)c2ccc([N+](=O)[O-])cc2)cc1	9	-5	-11	1	-8	-3	.	.
CCCCCCCCCCCCCCCC[N+](C)(C)CCN(Cc1ccc(OC)cc1)c1ncccn1	117*	100*	100*	14	.	-2	96*	1
O=C(c1ccc(S(=O)(=O)Nc2ccccc2F)cc1)N1CCCC1	.	.	16	-1	.	-1	.	.
Cc1noc(C)c1COc1cccc(C(=O)OCC(=O)N2CC(=O)Nc3ccccc32)c1	54	16	50*	-1	15	2	67*	59*
NC(=O)c1ccsc1NC(=O)CSc1nnc(Nc2ccccc2)s1	.	-2	17	-2	-14	1	.	.
COc1ccc(/C=N/NC(=O)c2cc(C)oc2C)cc1OCc1ccccc1	7	0	62*	3	12	-2	8	.
O=C(N/N=C/c1cc(Cl)cc([N+](=O)[O-])c1O)c1cc(-c2ccccn2)nc2ccccc12	45	68	59*	3	21	-4	2	.
CCc1ccc(S(=O)(=O)Nc2cc3c(cc2C)n(C)c(=O)n3C)cc1	34	56	58*	5	-39	-7	55*	60*
COc1ccc(NC(=O)Cn2nnc(C(=O)NCc3ccc(C)cc3)c2N)cc1Cl	-14	.	53*	3	-2	-3	32	.
N/C(=N\OC(=O)Nc1ccc(Cl)cc1)c1ncc(C(F)(F)F)cc1Cl	.	-4	27	5	7	4	.	.
CC1CN(c2nc(-c3ccc(Br)cc3)nnc2-c2ccccc2)CC(C)N1 (stereo not drawn)	36	9	81*	-1	46	4	54*	52*
C=C1C(=O)O[C@H]2[C@H]1[C@@H](O)CC(=C)[C@@H]1CC(=O)[C@@H](C)[C@H]21	34	-24	61*	5	-6	-5	15	.
Cc1cc(-c2csc3ncnc(N4CCN(C)CC4)c23)cc(C)c1C	-4	6	36	4	3	2	.	.
CCn1c(SCC(=O)Nc2cc(C)on2)nc2sc3c(c2c1=O)CCCC3	-1	82*	76*	-1	-1	-3	54*	16
O=C1N/C(=C/c2ccc(Br)s2)C(=O)N1c1ccccc1	-1	-1	51*	1	-11	3	26	.
O=C(N/N=C/c1c[nH]c2ccccc12)c1cc(-c2ccc(-c3ccccc3)cc2)n[nH]1	-9	19	44	29	33	4	.	.
SMILES	CSC inhib	Beta cell apopt	Mdm2-MdmX inh	CHOP UPR activ	T cruzi repl	XBP1 UPR activ	Mdm2 MdmX conf	Full FLuc ctr
CCOC(=O)Cc1cnc(NC(=O)NC(C(=O)OCC)(c2ccccc2)C(F)(F)F)s1 (stereo not drawn)	-13	2	14	3	-5	5	.	.
CC1(C)CCCN(C(=O)c2coc(=O)c(Br)c2)C1	.	.	.	.	-14	.	.	.
O=S(=O)(c1ccc(OCC2CO2)cc1)c1ccc(OCC2CO2)cc1 (stereo not drawn)	15	25	87*	-4	-39	0	34	.
Cc1cc2cc(CN(CC3CCCO3)C(=S)Nc3ccccc3)c(=O)[nH]c2cc1C (stereo not drawn)	3	9	67*	0	-8	0	56*	59*
COc1ccc(N(CC(=O)N2CCN(c3cccc(C)c3C)CC2)S(=O)(=O)c2c(C)noc2C)cc1	22	-2	37	0	33	-7	.	.
COc1ccc(-c2ccc([C@H]3[C@@H]4C=CCC[C@@]4(C)C(=O)N3Cc3ccccc3)c(F)c2)cc1OC	30	25	63*	1	67*	2	22	.
COc1ccc(-c2cc3c(=O)n(CC(=O)NCCCN4CCC(Cc5ccccc5)CC4)ncn3n2)cc1	51	43	87*	2	24	-12	37	68*
COc1cc2c(cc1OC)CN(S(=O)(=O)/C=C/c1ccccc1)CC2	.	.	9	-1	2	-4	.	.
COc1cc(OC)cc(C(=O)O/N=C(\N)c2ccccn2)c1	-8	-5	54*	1	-4	0	-4	.
Cn1c(SCC(=O)NCC2CCCO2)nc2c(c1=O)SCC2 (stereo not drawn)	.	-2	22	1	-5	-2	.	.
C=C(C)COc1ccc(-c2ncncc2-c2ccc(Br)cc2)c(O)c1	7	7	-7	2	44	2	.	.
Cc1ccc(NC(=O)C(c2ccccc2)c2ccccc2)nc1	-6	-12	16	1	10	-4	.	.
O=C(NNC(=O)C(Cl)Cl)c1cnn(-c2ccccc2)c1C(F)(F)F	10	2	-36	1	-12	3	.	.
CN1CCN(c2ccc([N+](=O)[O-])cc2C(=O)c2ccc(Br)cc2)CC1	62	3	54*	-3	-15	2	59*	60*
Cc1ccc(NC(=O)c2ccccc2NS(=O)(=O)c2ccc(F)cc2)cc1S(=O)(=O)N1CCCCC1	51	36	89*	4	15	2	91*	28

Source: PubChem
